Experimental data: ChEMBL document CHEMBL1275561, “In vitro activities of doripenem, a new broad-spectrum carbapenem, against recently collected clinical anaerobic isolates, with emphasis on the Bacteroides fragilis group” (2008)
In brackets after ≈: the same amount, converted by molar mass.

Columns and labels:
Format in all cases: functional
[1] = test system: Parabacteroides distasonis; assay: Antimicrobial activity against Bacteroides distasonis by agar dilution method
Outline: (§1)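 CLSI agar dilution on enriched brucella agar (5% lysed defibrinated sheep blood, 1 μg/ml vitamin K1), with drug plates made on the test day. Log-phase cells were adjusted to 0.5 McFarland, and about 10^5 CFU/spot was delivered by Steers replicator. Plates were incubated anaerobically at 37°C for 48 h. MIC was the lowest concentration giving a marked growth change versus the control plate. Controls were B. fragilis ATCC 25285 and B. thetaiotaomicron ATCC 29741.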

Bacteroides caccae [2] = assay: Antimicrobial activity against Bacteroides caccae assessed as resistant isolates by agar dilution method
Outline: (§2)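 CLSI agar dilution on enriched brucella agar (5% lysed defibrinated sheep blood, 1 μg/ml vitamin K1), plates made on test day. Log-phase inocula adjusted to 0.5 McFarland; about 10^5 CFU/spot by Steers replicator. Incubated anaerobically at 37°C for 48 h. MIC was the lowest concentration giving a marked change in growth versus the drug-free control plate. Resistance rates used CLSI anaerobe breakpoints. Controls were B. fragilis ATCC 25285 and B. thetaiotaomicron ATCC 29741.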

Bacteroides caccae [3] = assay: Antimicrobial activity against Bacteroides caccae by agar dilution method; outline: as §1
[4] = test system: Parabacteroides distasonis; assay: Antimicrobial activity against Bacteroides distasonis assessed as resistant isolates by agar dilution method; outline: as §2
Bacteroides fragilis [5] = assay: Antimicrobial activity against Bacteroides fragilis by agar dilution method; outline: as §1
Bacteroides fragilis [6] = assay: Antimicrobial activity against Bacteroides fragilis assessed as resistant isolates by agar dilution method; outline: as §2
Bacteroides ovatus [7] = assay: Antimicrobial activity against Bacteroides ovatus by agar dilution method; outline: as §1
Bacteroides ovatus [8] = assay: Antimicrobial activity against Bacteroides ovatus assessed as resistant isolates by agar dilution method; outline: as §2
[9] = test system: Bacteroides thetaiotaomicron; assay: Antimicrobial activity against Bacteroides thetaiotaomicron by agar dilution method; outline: as §1
[10] = test system: Bacteroides thetaiotaomicron; assay: Antimicrobial activity against Bacteroides thetaiotaomicron assessed as resistant isolates by agar dilution method; outline: as §2
Bacteroides uniformis [11] = assay: Antimicrobial activity against Bacteroides uniformis by agar dilution method; outline: as §1
Bacteroides uniformis [12] = assay: Antimicrobial activity against Bacteroides uniformis assessed as resistant isolates by agar dilution method; outline: as §2
Phocaeicola vulgatus [13] = assay: Antimicrobial activity against Bacteroides vulgatus by agar dilution method; outline: as §1
Phocaeicola vulgatus [14] = assay: Antimicrobial activity against Bacteroides vulgatus assessed as resistant isolates by agar dilution method; outline: as §2
Bacteroides eggerthii [15] = assay: Antimicrobial activity against Bacteroides eggerthii by agar dilution method; outline: as §1
Bacteroides eggerthii [16] = assay: Antimicrobial activity against Bacteroides eggerthii assessed as resistant isolates by agar dilution method; outline: as §2
Parabacteroides merdae [17] = assay: Antimicrobial activity against Bacteroides merdae by agar dilution method; outline: as §1
Parabacteroides merdae [18] = assay: Antimicrobial activity against Bacteroides merdae assessed as resistant isolates by agar dilution method; outline: as §2
Bacteroides nordii [19] = assay: Antimicrobial activity against Bacteroides nordii by agar dilution method; outline: as §1
Bacteroides nordii [20] = assay: Antimicrobial activity against Bacteroides nordii assessed as resistant isolates by agar dilution method; outline: as §2
Clostridioides difficile = assay: Antimicrobial activity against Clostridium difficile by agar dilution method
Clostridium perfringens = assay: Antimicrobial activity against Clostridium perfringens by agar dilution method
[Clostridium] innocuum [21] = Antimicrobial activity against Clostridium innocuum by agar dilution method
[Clostridium] innocuum [22] = Antimicrobial activity against Clostridium innocuum assessed as resistant isolates by agar dilution method; conditions: pooled result: one value given for 4 cell lines, strains, targets or settings
[23] = test system: Clostridium paraputrificum; assay: Antimicrobial activity against Clostridium paraputrificum by agar dilution method
Clostridium subterminale = assay: Antimicrobial activity against Clostridium subterminale by agar dilution method
Clostridium tertium = assay: Antimicrobial activity against Clostridium tertium by agar dilution method
Finegoldia magna [24] = assay: Antimicrobial activity against Finegoldia magna by agar dilution method
Outline: (§3)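 Gram-positive anaerobes were tested by CLSI agar dilution on brucella agar enriched with 5% lysed defibrinated sheep blood and 1 μg/ml vitamin K1. Inoculum was log-phase growth at 0.5 McFarland, about 10^5 CFU/spot by replicator. Incubation was anaerobic, 37°C, 48 h. MIC was the lowest concentration with a marked growth change versus the drug-free plate. Eubacterium lentum ATCC 43055 was the control, and tests were repeated if it fell outside the CLSI range.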

Finegoldia magna [25] = assay: Antimicrobial activity against Finegoldia magna assessed as resistant isolates by agar dilution method
Outline: (§4)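 Agar dilution following CLSI on brucella agar with 5% lysed defibrinated sheep blood and 1 μg/ml vitamin K1, plates made on test day. Log-phase cells at 0.5 McFarland, about 10^5 CFU/spot by Steers replicator, 48 h anaerobic at 37°C. MIC read as the lowest concentration causing a marked growth change versus control. Resistance counted by CLSI anaerobe breakpoints. Eubacterium lentum ATCC 43055 served as control.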

[26] = test system: Peptoniphilus asaccharolyticus; assay: Antimicrobial activity against Peptoniphilus asaccharolyticus by agar dilution method; outline: as §3
[27] = test system: Peptoniphilus asaccharolyticus; assay: Antimicrobial activity against Peptoniphilus asaccharolyticus assessed as resistant isolates by agar dilution method; conditions: pooled result: one value given for 4 cell lines, strains, targets or settings; outline: as §4
Parvimonas micra = assay: Antimicrobial activity against Micromonas micros by agar dilution method; outline: as §3
Anaerococcus prevotii = assay: Antimicrobial activity against Anaerococcus prevotii by agar dilution method; outline: as §3
Peptostreptococcus sp. = assay: Antimicrobial activity against Peptostreptococcus sp. by agar dilution method
Outline: (§5)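 Log-phase isolates were adjusted to 0.5 McFarland, and about 10^5 CFU/spot was delivered by Steers replicator. Plates were incubated anaerobically at 37°C for 48 h. MIC was the lowest concentration giving a marked growth change versus the control plate. Eubacterium lentum ATCC 43055 was the QC strain, with repeats when out of range.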

Cutibacterium acnes [28] = assay: Antimicrobial activity against Propionibacterium acnes by agar dilution method; outline: as §5
Cutibacterium acnes [29] = assay: Antimicrobial activity against Propionibacterium acnes assessed as resistant isolates by agar dilution method; outline: as §4
Propionibacterium [30] = assay: Antimicrobial activity against Propionibacterium sp. by agar dilution method; outline: as §5
Propionibacterium [31] = assay: Antimicrobial activity against Propionibacterium sp. assessed as resistant isolates by agar dilution method; outline: as §4

## C[C@@H](O)[C@H]1C(=O)N2C(C(=O)O)=C(S[C@@H]3CN[C@H](CNS(N)(=O)=O)C3)[C@H](C)[C@H]12 [DORIPENEM]
[1]
  MIC50: 0.5 µg/mL (≈ 1.19 µM)
  MIC90: 2 µg/mL (≈ 4.76 µM)
Bacteroides caccae [2]
  Activity: 0%
Bacteroides caccae [3]
  MIC50: 0.5 µg/mL (≈ 1.19 µM)
  MIC90: 2 µg/mL (≈ 4.76 µM)
[4]
  Activity: 0%
Bacteroides fragilis [5]
  MIC50: 0.5 µg/mL (≈ 1.19 µM)
  MIC90: 1 µg/mL (≈ 2.38 µM)
Bacteroides fragilis [6]
  Activity: 1.5%
Bacteroides ovatus [7]
  MIC50: 0.5 µg/mL (≈ 1.19 µM)
  MIC90: 2 µg/mL (≈ 4.76 µM)
Bacteroides ovatus [8]
  Activity: 0%
[9]
  MIC50: 0.5 µg/mL (≈ 1.19 µM)
  MIC90: 1 µg/mL (≈ 2.38 µM)
[10]
  Activity: 0%
Bacteroides uniformis [11]
  MIC50: 0.5 µg/mL (≈ 1.19 µM)
  MIC90: 1 µg/mL (≈ 2.38 µM)
Bacteroides uniformis [12]
  Activity: 0%
Phocaeicola vulgatus [13]
  MIC50: 0.5 µg/mL (≈ 1.19 µM)
  MIC90: 2 µg/mL (≈ 4.76 µM)
Phocaeicola vulgatus [14]
  Activity: 0%
Bacteroides eggerthii [15]
  MIC50: 0.5 µg/mL (≈ 1.19 µM)
  MIC90: 1 µg/mL (≈ 2.38 µM)
Bacteroides eggerthii [16]
  Activity: 0%
Parabacteroides merdae [17]
  MIC50: 0.5 µg/mL (≈ 1.19 µM)
  MIC90: 1 µg/mL (≈ 2.38 µM)
Parabacteroides merdae [18]
  Activity: 0%
Bacteroides nordii [19]
  MIC50: 0.5 µg/mL (≈ 1.19 µM)
  MIC90: 1 µg/mL (≈ 2.38 µM)
Bacteroides nordii [20]
  Activity: 0%
Clostridioides difficile
  MIC: 1 µg/mL (≈ 2.38 µM)
Clostridium perfringens
  MIC: 0.06 µg/mL (≈ 0.143 µM)
  MIC50: 0.06 µg/mL (≈ 0.143 µM)
  MIC90: 0.125 µg/mL (≈ 0.297 µM)
[Clostridium] innocuum [21]
  MIC50: 1 µg/mL (≈ 2.38 µM)
  MIC90: 2 µg/mL (≈ 4.76 µM)
[Clostridium] innocuum [22]
  Activity: 0%
[23]
  MIC50: 1 µg/mL (≈ 2.38 µM)
  MIC90: 2 µg/mL (≈ 4.76 µM)
Clostridium subterminale
  MIC50: 1 µg/mL (≈ 2.38 µM)
  MIC90: 2 µg/mL (≈ 4.76 µM)
Clostridium tertium
  MIC50: 1 µg/mL (≈ 2.38 µM)
  MIC90: 2 µg/mL (≈ 4.76 µM)
Finegoldia magna [24]
  MIC50: 0.125 µg/mL (≈ 0.297 µM)
  MIC90: 0.125 µg/mL (≈ 0.297 µM)
Finegoldia magna [25]
  Activity: 0%
[26]
  MIC: 0.06 µg/mL (≈ 0.143 µM)
  MIC50: 0.06 µg/mL (≈ 0.143 µM)
  MIC90: 0.5 µg/mL (≈ 1.19 µM)
[27]
  Activity: 0%
Parvimonas micra
  MIC: 0.06 µg/mL (≈ 0.143 µM)
  MIC50: 0.06 µg/mL (≈ 0.143 µM)
  MIC90: 0.5 µg/mL (≈ 1.19 µM)
Anaerococcus prevotii
  MIC: 0.06 µg/mL (≈ 0.143 µM)
  MIC50: 0.06 µg/mL (≈ 0.143 µM)
  MIC90: 0.5 µg/mL (≈ 1.19 µM)
Peptostreptococcus sp.
  MIC: 0.06 µg/mL (≈ 0.143 µM)
  MIC50: 0.06 µg/mL (≈ 0.143 µM)
  MIC90: 0.5 µg/mL (≈ 1.19 µM)
Cutibacterium acnes [28]
  MIC: 0.06 µg/mL (≈ 0.143 µM)
  MIC50: 0.06 µg/mL (≈ 0.143 µM)
  MIC90: 0.06 µg/mL (≈ 0.143 µM)
Cutibacterium acnes [29]
  Activity: 0%
Propionibacterium [30]
  MIC: 0.06 µg/mL (≈ 0.143 µM)
  MIC50: 0.06 µg/mL (≈ 0.143 µM)
  MIC90: 0.06 µg/mL (≈ 0.143 µM)
Propionibacterium [31]
  Activity: 0%

## Cc1ncc([N+](=O)[O-])n1CCO [METRONIDAZOLE]
Clostridioides difficile
  MIC: 0.5 µg/mL (≈ 2.92 µM)
Clostridium perfringens
  MIC50: 2 µg/mL (≈ 11.7 µM)
  MIC90: 4 µg/mL (≈ 23.4 µM)
[Clostridium] innocuum [21]
  MIC50: 2 µg/mL (≈ 11.7 µM)
  MIC90: 2 µg/mL (≈ 11.7 µM)
[Clostridium] innocuum [22]
  Activity: 5.6%
[23]
  MIC50: 2 µg/mL (≈ 11.7 µM)
  MIC90: 2 µg/mL (≈ 11.7 µM)
Clostridium subterminale
  MIC50: 2 µg/mL (≈ 11.7 µM)
  MIC90: 2 µg/mL (≈ 11.7 µM)
Clostridium tertium
  MIC50: 2 µg/mL (≈ 11.7 µM)
  MIC90: 2 µg/mL (≈ 11.7 µM)
Finegoldia magna [24]
  MIC: 0.5 µg/mL (≈ 2.92 µM)
  MIC50: 0.5 µg/mL (≈ 2.92 µM)
  MIC90: 0.5 µg/mL (≈ 2.92 µM)
Finegoldia magna [25]
  Activity: 0%
[26]
  MIC50: 1 µg/mL (≈ 5.84 µM)
  MIC90: 32 µg/mL (≈ 187 µM)
[27]
  Activity: 34.1%
Parvimonas micra
  MIC50: 1 µg/mL (≈ 5.84 µM)
  MIC90: 32 µg/mL (≈ 187 µM)
Anaerococcus prevotii
  MIC50: 1 µg/mL (≈ 5.84 µM)
  MIC90: 32 µg/mL (≈ 187 µM)
Peptostreptococcus sp.
  MIC50: 1 µg/mL (≈ 5.84 µM)
  MIC90: 32 µg/mL (≈ 187 µM)
Cutibacterium acnes [28]
  MIC50: 32 µg/mL (≈ 187 µM)
  MIC90: 32 µg/mL (≈ 187 µM)
Cutibacterium acnes [29]
  Activity: 94.4%
Propionibacterium [30]
  MIC50: 32 µg/mL (≈ 187 µM)
  MIC90: 32 µg/mL (≈ 187 µM)
Propionibacterium [31]
  Activity: 92.3%
